Test results published in article PMC3240942 (Molecular cell, 2011).

Legend:
[1] = target: T1, Sirt1 (Mus musculus, UniProt Q923E4); experiment: Inhibition of Sirt1 deacetylation of p53 in transfected H1299 cells; type: cell-based; conditions: 10-fold molar excess of expression vector, 20 μM etoposide 1 hr
T1 sequence (Q923E4 1-737): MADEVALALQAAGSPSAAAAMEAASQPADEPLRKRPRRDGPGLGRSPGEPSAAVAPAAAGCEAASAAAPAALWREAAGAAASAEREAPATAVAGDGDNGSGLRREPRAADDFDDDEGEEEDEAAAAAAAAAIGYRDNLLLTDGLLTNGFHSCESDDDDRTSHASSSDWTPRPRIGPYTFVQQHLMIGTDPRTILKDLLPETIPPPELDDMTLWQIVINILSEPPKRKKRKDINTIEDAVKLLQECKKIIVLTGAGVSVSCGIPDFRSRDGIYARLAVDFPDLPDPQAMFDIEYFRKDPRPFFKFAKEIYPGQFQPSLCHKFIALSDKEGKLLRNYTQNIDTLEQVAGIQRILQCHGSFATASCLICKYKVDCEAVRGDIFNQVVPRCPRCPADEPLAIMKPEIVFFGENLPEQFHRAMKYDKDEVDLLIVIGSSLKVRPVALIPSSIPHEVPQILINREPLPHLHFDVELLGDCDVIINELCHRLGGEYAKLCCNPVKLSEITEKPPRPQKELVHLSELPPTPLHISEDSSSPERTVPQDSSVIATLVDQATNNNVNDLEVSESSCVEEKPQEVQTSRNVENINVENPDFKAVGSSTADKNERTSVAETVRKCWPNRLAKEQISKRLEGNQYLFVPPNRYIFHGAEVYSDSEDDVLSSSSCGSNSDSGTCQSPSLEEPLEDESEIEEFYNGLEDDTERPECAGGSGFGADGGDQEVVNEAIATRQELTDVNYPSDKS
In short: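 H1299 cells transiently co-transfected with expression vectors for p53 and V5-tagged Sirt1, plus a 10-fold molar excess of a vector expressing the Flag-tagged test peptide (with or without a nuclear localization signal). After 48 h, cells are exposed to 20 μM etoposide for 1 hr before harvest. Acetylated p53 is detected by immunoblot with an antibody specific for acetyl-K382.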

[2] = target: T1, Sirt1; conditions: binds to deacetylase core of Sirt1; ref Kim et al., 2008; Zhao et al.; cited from earlier work

inhibition of Sirt1 activity in vivo (p53 deacetylation) [1]: also inhibited Sirt1 activity
Substance: DBC1: Deleted in Breast Cancer 1, endogenous Sirt1 inhibitor
effect on Sirt1 activity [2]: inhibits its activity
